Changes are numbered by the printed parent chain.

The results in this text go back to ChEMBL document CHEMBL2034818, “Synthesis and evaluation of boronic acids as inhibitors of Penicillin Binding Proteins of classes A, B and C” (Bioorg Med Chem, 2012).

In assay [1] the target is D-alanyl-D-alanine carboxypeptidase (Actinomadura sp. R39) (UniProt P39045). Description: Inhibition of Actinomadura sp. R39 PBP using S2d as substrate assessed as residual activity at 1 mM incubated for 60 mins prior to substrate addition by DTNB-based spectrophotometry. In short, it runs like this: (§1)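 R39 (Actinomadura, prepared per Granier), 3.5 nM, pre-incubated with inhibitor 60 min at 25 °C in 10 mM sodium phosphate pH 7.2, 100 mM NaCl, 100 mM D-alanine, 0.01 mg/mL BSA; inhibitors from DMF stock, 1% DMF final. Residual activity from initial rate of S2d (1 mM) hydrolysis with DTNB (1 mM), read at 412 nm, corrected for spontaneous hydrolysis; triplicates, uninhibited control six replicates per plate.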

Assay [2] has as its system Streptococcus pneumoniae. Description: Inhibition of Streptococcus pneumoniae PBP1b using PATP thioester as substrate assessed as residual activity at 100 uM incubated for 60 mins prior to substrate addition by DNTB-based spectrophotometry in the presence of triton X 100. The gist of the method: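 Assay B: S. pneumoniae PBP1b (0.2 µM) pre-incubated with inhibitor 60 min at 25 °C in 10 mM sodium phosphate pH 7.0, 100 mM D-alanine, 0.01 mg/mL BSA, 0.01% Triton X-100. Residual activity from initial rates of PATP thioester (5 mM) hydrolysis with DTNB (1.0 mM); IC50 by non-linear regression of residual activity across concentrations.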

In assay [3] the target is T1, Penicillin-binding protein 2x (Streptococcus pneumoniae serotype 4 (strain ATCC BAA-334 / TIGR4)) (UniProt P14677).
T1 sequence (whole entry): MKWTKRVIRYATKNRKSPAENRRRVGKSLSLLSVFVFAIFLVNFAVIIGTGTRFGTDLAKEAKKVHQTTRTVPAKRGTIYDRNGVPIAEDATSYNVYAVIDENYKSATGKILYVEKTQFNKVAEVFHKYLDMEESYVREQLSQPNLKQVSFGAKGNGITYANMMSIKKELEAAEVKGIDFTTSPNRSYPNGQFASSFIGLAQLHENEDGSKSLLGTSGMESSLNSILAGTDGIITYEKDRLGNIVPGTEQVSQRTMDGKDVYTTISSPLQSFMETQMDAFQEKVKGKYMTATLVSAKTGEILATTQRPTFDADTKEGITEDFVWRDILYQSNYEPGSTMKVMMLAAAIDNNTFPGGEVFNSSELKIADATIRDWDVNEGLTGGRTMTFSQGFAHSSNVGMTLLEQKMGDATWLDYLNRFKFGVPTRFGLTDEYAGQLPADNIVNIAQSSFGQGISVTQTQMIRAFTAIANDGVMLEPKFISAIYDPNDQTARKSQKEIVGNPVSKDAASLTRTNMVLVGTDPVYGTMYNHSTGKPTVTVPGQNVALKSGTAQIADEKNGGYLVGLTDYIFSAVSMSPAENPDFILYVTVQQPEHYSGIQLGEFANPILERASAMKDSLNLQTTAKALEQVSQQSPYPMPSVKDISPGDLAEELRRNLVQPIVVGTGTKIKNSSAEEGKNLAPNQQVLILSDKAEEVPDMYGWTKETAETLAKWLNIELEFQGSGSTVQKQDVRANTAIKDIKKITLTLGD
Description: Inhibition of penicillin-resistant Streptococcus pneumoniae 5204 PBP2x using S2d as substrate assessed as residual activity at 1 mM incubated for 4 hrs prior to substrate addition by DNTB-based spectrophotometry.

In assay [4] the test system is Streptococcus pneumoniae. Description: Inhibition of Streptococcus pneumoniae PBP1b assessed as residual activity at 1mM incubated for 60 mins prior to fluoresceyl-ampicillin labelling measured after 20 mins by SDS-PAGE analysis in the presence of triton X 100. The gist of the method:
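Assay A: purified S. pneumoniae PBP1b (0.7 µM) pre-incubated with inhibitor in 10 mM sodium phosphate pH 7.0, 60 min, 25 °C, 0.01% Triton X-100. Remaining active enzyme labelled with fluoresceyl-ampicillin (10 µM), 20 min; reaction stopped, run on SDS-PAGE, fluorescence of the band quantified as residual activity.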

Assay [5] deals with T2, Penicillin-binding protein 2X (Streptococcus pneumoniae R6, UniProt P59676).
T2 sequence (P59676 whole entry): T1 sequence (whole entry) with T385M
Description: Inhibition of penicillin-sensitive Streptococcus pneumoniae R6 PBP2x using S2d as substrate incubated for 60 mins prior to substrate addition by DTNB-based spectrophotometry. The gist of the method: (§2)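 PBP purified per earlier method. Pre-incubation: enzyme with inhibitor (DMF stock, 1% DMF final) at 25 °C for 60 min. Buffer for R39 (3.5 nM): 10 mM sodium phosphate pH 7.2, 100 mM NaCl, 100 mM D-alanine, 0.01 mg/mL BSA. Buffer for PBP2xR6: 10 mM sodium phosphate pH 7.0, 0.01 mg/mL BSA. S2d (1 mM) and DTNB (1 mM) then added. Initial hydrolysis rate read at 412 nm. Triplicates. IC50 by non-linear regression of residual activity over a concentration range, with 0.01% Triton X-100.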

For assay [6], the system named is Enterococcus faecium. Description: Inhibition of penicillin-resistant Enterococcus faecium PBP5fm assessed as residual activity at 1 mM incubated for 4 hrs prior to prior to fluoresceyl-ampicillin labelling measured after 20 mins by SDS-PAGE analysis.
Assay [7] has as its target T3, Penicillin-binding protein 2X (Streptococcus pneumoniae R6) (UniProt P59676).
T3 sequence (whole entry): T1 sequence (whole entry) with T385M
Description: Inhibition of penicillin-sensitive Streptococcus pneumoniae R6 PBP2x using S2d as substrate assessed as residual activity at 1 mM incubated for 60 mins prior to substrate addition by DTNB-based spectrophotometry. In short, it runs like this: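 S. pneumoniae PBP2x-R6, 0.09 µM, pre-incubated with inhibitor in 10 mM sodium phosphate pH 7.0 with 0.01 mg/mL BSA, 60 min, 25 °C; 1% DMF final. S2d (1 mM) plus DTNB (1 mM) then added; residual activity taken from initial hydrolysis rate at 412 nm, corrected for spontaneous hydrolysis; triplicates, six no-inhibitor controls per plate.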

For assay [8], the system named is Staphylococcus aureus. Description: Inhibition of penicillin-resistant Staphylococcus aureus PBP2a assessed as residual activity at 1 mM incubated for 4 hrs prior to prior to fluoresceyl-ampicillin labelling measured after 20 mins by SDS-PAGE analysis.
The target in assay [9] is T1, Penicillin-binding protein 2x (Streptococcus pneumoniae serotype 4 (strain ATCC BAA-334 / TIGR4)). Description: Inhibition of penicillin-resistant Streptococcus pneumoniae 5204 PBP2x using S2d as substrate assessed as residual activity at 1 mM incubated for 4 hrs prior to substrate addition by DNTB-based spectrophotometry in the presence of triton X 100.
The target of assay [10] is T4, D-alanyl-D-alanine carboxypeptidase (Actinomadura sp. R39, UniProt P39045). Description: Binding affinity to Actinomadura sp. R39 PBP.
The target of assay [11] is T3, Penicillin-binding protein 2X (Streptococcus pneumoniae R6). Description: Inhibition of penicillin-sensitive Streptococcus pneumoniae R6 PBP2x using S2d as substrate assessed as residual activity at 1 mM incubated for 60 mins prior to substrate addition by DTNB-based spectrophotometry in presence of triton X 100. In short, it runs like this: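 PBP2xR6 (0.09 µM) pre-incubated with inhibitor for 60 min at 25 °C in 10 mM sodium phosphate pH 7.0, 0.01 mg/mL BSA, with 0.01% Triton X-100. 1% DMF final. S2d (1 mM) and DTNB (1 mM) then added. Initial hydrolysis rate read at 412 nm. Triplicates. Uninhibited activity from six replicates per plate.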

Assay [12] concerns the target T4, D-alanyl-D-alanine carboxypeptidase. Description: Inhibition of Actinomadura sp. R39 PBP using S2d as substrate incubated for 60 mins prior to substrate addition by DTNB-based spectrophotometry. The gist of the method: as §2
For assay [13], the target named is D-alanyl-D-alanine carboxypeptidase (Actinomadura sp. R39) (UniProt P39045). Description: Inhibition of Actinomadura sp. R39 PBP using S2d as substrate assessed as residual activity at 1 mM incubated for 60 mins prior to substrate addition by DTNB-based spectrophotometry in presence of triton X 100. In short, it runs like this: as §1

T4 sequence (P39045 whole entry): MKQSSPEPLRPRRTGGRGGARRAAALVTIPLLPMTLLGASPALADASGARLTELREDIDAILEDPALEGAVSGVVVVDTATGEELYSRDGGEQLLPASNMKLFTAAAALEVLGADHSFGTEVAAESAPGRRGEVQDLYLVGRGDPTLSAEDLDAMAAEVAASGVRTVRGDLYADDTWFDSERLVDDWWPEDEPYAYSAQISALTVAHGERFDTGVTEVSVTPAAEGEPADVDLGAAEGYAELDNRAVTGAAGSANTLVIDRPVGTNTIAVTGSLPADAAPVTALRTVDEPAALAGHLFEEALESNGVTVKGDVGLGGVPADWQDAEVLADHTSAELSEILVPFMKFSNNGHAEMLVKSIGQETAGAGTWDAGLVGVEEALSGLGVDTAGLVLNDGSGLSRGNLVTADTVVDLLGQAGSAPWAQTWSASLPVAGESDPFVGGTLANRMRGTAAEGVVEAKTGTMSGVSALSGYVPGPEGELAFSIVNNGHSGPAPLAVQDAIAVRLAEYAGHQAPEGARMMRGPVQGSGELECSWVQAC
Chain of D-alanyl-D-alanine carboxypeptidase (Actinomadura sp. R39) (P39045 whole entry): as above

For the compound `O=C(Cc1ccccc1Cl)NCB(O)O`, the Activity in assay [1] was 57%; in assay [2] it was 96%; in [3], 90%; in [4] it was 24%; in assay [6], 88%; in assay [7] it was 26%. In addition, the Activity in assay [8] stood at 77%. The same compound came in with an IC50 in assay [5] of 649 µM.

`O=C(NCB(O)O)c1ccc(Cl)cc1`: the Activity in assay [1] turned out to be 73%; in assay [2], 70%; in assay [3], 101%; in [4] it was 29%; in assay [6], 93%; in [7], 89%. In addition, the Activity in assay [8] worked out at 100%.

Turning to `O=C(NCB(O)O)c1ccccc1[N+](=O)[O-]`, the Activity in assay [2] came to 24%; in assay [9], 108%; in [6] it was 88%; in [11], 21%; in [13], 0%; in assay [8], 92%. For the same compound, the IC50 in assay [5] was 138 µM; in [12], 0.6 µM. Besides, the Ki in assay [10] is 0.36 µM.

As to `O=C(Cc1ccc(Cl)cc1)NCB(O)O`, the Activity in assay [1] worked out at 71%; in assay [2], 69%; in assay [9] it was 82%; in assay [4], 20%; in assay [6] it was 88%; in assay [7], 32%. The Activity in [8] was 89%. This compound displayed an IC50 in [5] of 376 µM.

Take `COc1ccc(C(=O)NCB(O)O)cc1`: the Activity in assay [1] came to 50%; in [2], 82%; in [3], 94%; in assay [4], 38%; in [6], 81%; in [7] it was 81%. Further, the Activity in assay [8] amounted to 92%.

Turning to `O=C(NCB(O)O)c1ccccc1C(F)(F)F`, the Activity in [1] came to 5%; in assay [3], 109%; in [4], 69%; in assay [7], 44%. Also, the half-inhibitory concentration (IC50) worked out at 481 µM in assay [5] and 15 µM in assay [12].

As to `NCB(O)O`, the Activity in assay [1] was 99%.

As to `COc1cccc(OC)c1C(=O)NCC(=O)O`, the Activity in assay [1] was found to be 87%.

For the compound `O=C(NCB(O)O)c1ccccc1`, the Activity in [3] stood at 81%; in [4], 56%; in assay [6], 79%; in [7], 78%; in [13], 80%; in assay [8], 81%.

`O=C(Cc1ccccc1[N+](=O)[O-])NCB(O)O`: the Activity in assay [1] is 52%; in assay [2] it was 52%; in [3], 86%; in [6] it was 84%; in assay [7], 31%; in assay [8], 85%. This compound registered a half-maximal inhibitory concentration (IC50) in [5] of 339 µM.

With `O=C(NCB(O)O)c1cccs1`, the Activity in assay [11] was determined as 66%; in assay [13], 73%.

In the case of `COc1ccc(C(=O)NCB(O)O)c(OC)c1`, the Activity was 76% in assay [2]; 97% in [9]; 18% in [4]; 86% in assay [6]; 69% in [11]; 69% in [13]. In [8], the Activity is 91%.

As to `COc1ccc(C(=O)NCB(O)O)cc1OC`, the Activity in [1] amounted to 81%; in assay [9] it was 98%; in assay [4] it was 90%; in assay [6] it was 78%; in [7] it was 82%; in assay [8] it was 75%.

As to `O=C(CCC1CCCC1)NCB(O)O`, the Activity in assay [1] was found to be 71%; in [9] it was 98%; in assay [4] it was 59%; in assay [6], 85%; in assay [7] it was 79%; in assay [8], 100%.

Turning to `O=C(NCB(O)O)c1ccccc1F`, the Activity in assay [1] came to 30%; in assay [2], 14%; in [9] it was 106%; in [6], 83%; in assay [7] it was 56%; in [8], 88%. In [12], this compound returned an IC50 of 505 µM.
